E-selectin induc: induces E-selectin expression in human endothelial cells. activation, % at 7.58 µM. HUVEC E-selectin immunofluorescence imaging; normalized: neutral wells 0, TNF-alpha wells 100. AID 686992. actives 0.37% (n = 260,000);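 active = mean E-selectin-positive cell signal at least 10% of the positive control, reached in at least 60% of replicates, without over 20% cell loss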
Target sequence (P16581 whole entry, looked up): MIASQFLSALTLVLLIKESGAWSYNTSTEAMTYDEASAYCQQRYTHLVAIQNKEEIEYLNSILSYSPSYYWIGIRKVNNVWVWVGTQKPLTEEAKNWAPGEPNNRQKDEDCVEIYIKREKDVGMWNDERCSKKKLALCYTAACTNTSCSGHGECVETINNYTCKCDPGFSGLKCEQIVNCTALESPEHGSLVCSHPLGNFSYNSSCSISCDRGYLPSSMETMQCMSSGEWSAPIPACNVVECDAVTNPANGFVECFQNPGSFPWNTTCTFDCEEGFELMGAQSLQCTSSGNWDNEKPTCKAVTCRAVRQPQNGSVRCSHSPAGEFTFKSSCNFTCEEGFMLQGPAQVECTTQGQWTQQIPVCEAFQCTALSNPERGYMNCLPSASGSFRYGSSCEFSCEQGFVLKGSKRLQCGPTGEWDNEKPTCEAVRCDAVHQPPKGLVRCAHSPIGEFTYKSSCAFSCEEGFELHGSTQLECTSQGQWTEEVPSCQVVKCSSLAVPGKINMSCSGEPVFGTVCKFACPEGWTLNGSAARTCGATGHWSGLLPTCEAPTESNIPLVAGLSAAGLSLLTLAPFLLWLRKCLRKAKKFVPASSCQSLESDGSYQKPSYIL
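material = human umbilical vein endothelial cells (HUVEC), E-selectin induction | quantity = 3,000 cells/well | medium = EGM-2 growth medium on 0.1% gelatin-coated wells | technique = immunofluorescence imaging | read-out basis = % PE-positive cells | control set = TNF-alpha positive control, DMSO neutral control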
S100A4 MyoIIA: blocks human S100A4 binding to myosin IIA peptide | S100A4/TAMRA-MyoIIA peptide fluorescence polarization | inhibition, % at 10.7 µM | actives 0.14% (n = 360,000) | P26447;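 active = mean inhibition of at least 70% across replicates, with every replicate also reaching that level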
Target sequence (P26447 whole entry, looked up): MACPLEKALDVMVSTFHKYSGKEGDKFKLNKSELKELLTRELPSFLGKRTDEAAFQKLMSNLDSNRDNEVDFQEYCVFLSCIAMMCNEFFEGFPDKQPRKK
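assay system = human S100A4 monomer with TAMRA-labelled myosin IIA peptide | also added = labelled myosin peptide probe, 5 nM | incubation = 5 min between mix addition and reading | control set = DMSO and TFP controls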
SIRT5 block: blocks human SIRT5 desuccinylation of peptide; inhibition, % at 15 µM; Q9NXA8; AID 652115; Purified SirT5, succinyl-peptide AMC, trypsin-coupled fluorescence; actives 1.1% (n = 330,000); in the data active = inhibition above about 15%
FGF22 binding: shifts melting point of recombinant human FGF22; Q9HCT0; recombinant FGF22 thermal shift, SYPRO orange fluorescence; percent of sucrose octasulfate shift, DMSO zero; activity (Tm shift, normalised), % at 9.99 µM; actives 1.5% (n = 340,000); AID 651658;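 active = mean Tm shift, scaled 0 neutral to 100 positive control, at about 1.3% or above, every replicate too, limit read from the data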
miR122 inh: blocks miR-122 activity in Huh7 sensor cells; actives 0.3% (n = 340,000); Huh7 miR-122 Renilla luciferase sensor, 48 h; neutral wells = 0, positive control = 100; activation (reporter increase), % at 12.5 µM; AID 602342;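 active = mean replicate activation score at least 90 and every replicate individually at or above 90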;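 also: higher luciferase means less miR-122 activity so hits act as miR-122 inhibitors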
Numbers stand for hits; 0 = inactive; - = not tested or not shown; ! = not confirmed by another sample. In the library only some 2.5% were active in any assay of this set; here they are far more common.

SMILES | E-selectin induc | S100A4 MyoIIA | SIRT5 block | FGF22 binding | miR122 inh
CCCn1c(N)c(C(=O)CSc2nnc(C3CC3)n2C2CC2)c(=O)[nH]c1=O | 0 | 0 | - | 43.0 | -
C[C@@H]1CN([C@H](C)CO)C(=O)c2cc(NS(=O)(=O)c3ccc(Cl)cc3)ccc2O[C@@H]1CN(C)S(=O)(=O)c1ccc(F)cc1 | 0 | 0 | 0 | 0 | 0
Cc1noc(C)c1S(=O)(=O)Nc1ccc2c(c1)C(=O)N([C@@H](C)CO)C[C@H](C)[C@@H](CN(C)CC1CC1)O2 | - | 0 | 0 | 0 | 0
Cc1[nH]c2ccc(F)cc2c1CCN(Cc1ccco1)C(=S)NC(C)(C)C | 0 | 0 | 0 | 43.1 | -
CCNC(=O)C[C@@H]1CC[C@@H]2[C@@H](COc3ccc(NC(=O)C4CCOCC4)cc3C(=O)N2C)O1 | 0 | 0 | 0 | 0 | 0
CN(C)C(=O)C[C@H]1CC[C@@H]2[C@H](COC[C@@H](O)CN2C(=O)c2ccncc2)O1 | 0 | 0 | 16.3 | 0 | 0
Cc1cc(C)n(CCNC(=O)CCc2nnc(CCc3ccccc3)o2)n1 | 0 | 0 | 15.2 | 0 | 0
CO[C@H]1CN(C)C(=O)c2ccc(NC(=O)C3CCCC3)cc2OC[C@@H](C)N(C(C)=O)C[C@@H]1C | 0 | 0 | 0 | 0 | -
Cc1ccc(S(=O)(=O)NNC(=O)c2ccc(F)cc2)cc1 | - | 0 | 0 | 0 | 0
c1ccc(CN2CCC(=NNc3nc4ccccc4[nH]3)CC2)cc1 | - | 0 | 0 | 0 | 0
CCCNC(=O)N1C[C@H](O)COC[C@@H]2O[C@@H](CC(=O)NCCCN3CCOCC3)CC[C@H]21 | 0 | 107! | 0 | 0 | 0
O=C(COC(=O)c1cccc(S(=O)(=O)N2CCc3ccccc3C2)c1)NCc1ccco1 | - | - | - | - | 0
CN(C)C(=O)c1ccc(-c2ccc3c(c2)[C@H]2[C@H](CCN2C(=O)C2CCOCC2)[C@@H](CO)N3C)cc1 | 0 | 0 | 17 | - | 0
CCCCCCCCN1[C@@H](CC(=O)O)c2cc(C(F)(F)F)ccc2S1(=O)=O | 0 | 0 | 40 | 0 | -
O=C(N[C@H]1CC[C@@H](CCn2cc(C3(O)CCCC3)nn2)O[C@@H]1CO)C1CCCCC1 | 0 | 0 | 0 | 0 | -
O=C(NCCS(=O)(=O)NCCCc1ccccc1)c1ccccc1 | 0 | 94 | 0 | 0 | -
COc1ccc(C(=O)NNC(=O)c2ccccn2)cc1 | - | 0 | 0 | 44 | -
C[C@@H]1CN([C@H](C)CO)C(=O)c2cc(NC(=O)Nc3ccc(C(F)(F)F)cc3)ccc2O[C@H]1CN(C)C(=O)NC1CCCCC1 | 0 | 0 | 0 | 0 | 0
CCCCCCCN1C2=NCCCN2c2ccccc21 | - | 0 | 0 | 43.4 | 0
Cc1cccc(NC(=S)NNC(=O)c2ccc(O)cc2O)c1C | - | 0 | 0 | 2.3 | 0
O=C(C1CCCC1)N1CC2(C1)[C@H](c1ccccc1)[C@H](CO)N2CC1CCCC1 | 0 | 0 | 0 | - | -
O=C(O)CCCC(=O)N1CCc2cc(S(=O)(=O)N3CCc4ccccc43)ccc21 | - | 0 | 27.7 | 0 | 0
C[C@@H]1CN([C@H](C)CO)C(=O)c2cccc(NC(=O)c3cnccn3)c2O[C@H]1CN(C)Cc1ccc(C(F)(F)F)cc1 | - | 0 | 0 | 0 | 0
CNC[C@H]1OCCCC[C@H](C)Oc2ccc(NC(=O)Nc3ccc(F)cc3)cc2C(=O)N([C@H](C)CO)C[C@H]1C | 0 | 0 | 0 | 0 | 0
CCN(CC)S(=O)(=O)c1ccc(C(=O)NNC2=NS(=O)(=O)c3ccccc32)cc1 | 0 | 0 | 0 | 0 | -
SMILES | E-selectin induc | S100A4 MyoIIA | SIRT5 block | FGF22 binding | miR122 inh
CO[C@@H]1CN(C)C(=O)c2cc(NC(=O)c3cccc(Oc4ccccc4)c3)ccc2OC[C@@H](C)NC[C@@H]1C | 0 | - | - | - | 0
C/C=C/c1ccc([C@H]2[C@@H](CO)N(Cc3ccccn3)[C@@H]2CNC(C)=O)cc1 | 0 | 0 | 0 | 0 | 0
Cc1ccc(NS(=O)(=O)c2cccc(C(=O)N3CCCC(C)C3)c2)cc1 (stereo not given) | - | 0 | 0 | 0 | 0
CC(=O)C1=C(C)Nc2ncnn2C1c1ccc(F)cc1 (stereo not given) | 0 | 0 | 0 | 0 | 0
CC(C)CN(CC(C)C)C(=O)c1cccc(S(=O)(=O)N2CCc3ccccc32)c1 | 0 | 0 | 0 | 43.8 | 0
C[C@@H]1CN([C@H](C)CO)C(=O)c2cc(-c3cncnc3)cnc2O[C@H]1CN(C)C(=O)Cc1ccccn1 | 0 | 0 | 0 | 0 | 0
Cc1ccc(S(=O)(=O)NNC(=O)c2cccc(O)c2)cc1 | 73 | 0 | 0 | 0 | 0
O=C(Nc1ccccc1C(=O)N1CCOCC1)c1cc2ccccc2o1 | - | 0 | 29.9 | 0 | -
CC(C)CC#Cc1ccc2c(c1)O[C@H](CN(C)C(=O)CC1CC1)[C@H](C)CN([C@@H](C)CO)S2(=O)=O | 0 | 0 | 18 | 0 | 0
C[C@@H]1CN([C@H](C)CO)C(=O)c2cc(NC(=O)Nc3ccccc3)ccc2O[C@H]1CN(C)C(=O)Nc1ccc2c(c1)OCO2 | 0 | - | - | - | 0
CCC(=O)N(C)C[C@@H]1Oc2cc(C#Cc3ccncc3)ccc2S(=O)(=O)N([C@@H](C)CO)C[C@H]1C | 0 | 0 | 0 | 0 | 0
O=S(=O)(c1ccc(F)cc1)N1CCCN(c2nccc(C(F)(F)F)n2)CC1 | 30 | 0 | 0 | 0 | 0
CCOC(=O)C1(Cc2cccc(OC)c2)CCN(Cc2ccccc2)CC1 | 32.6 | 0 | 0 | - | 0
Cc1ccc(CNC(=O)C2CSC3(C)CCC(=O)N23)cc1 (stereo not given) | 0 | 0 | 0 | 43 | 0
C/C(=N\NC(=O)c1cccnc1)c1cccc([N+](=O)[O-])c1 | 0 | 0 | 0 | 43 | -
O=C(CNC(=O)OCc1ccccc1)NC1CCCCCCC1 | - | - | - | - | 0
C[C@H](CO)N1C[C@H](C)[C@H](CN(C)C(=O)Nc2ccc(F)cc2)Oc2ncc(C#Cc3ccc(C(F)(F)F)cc3)cc2C1=O | 0 | 0 | 16 | 0 | 0
CCOc1cccc(C=NNc2ccc(S(=O)(=O)Nc3ccccc3C(=O)O)cc2[N+](=O)[O-])c1O | 0 | 0 | 0 | 0 | 0
COc1ccc(NC(=O)Nc2ccc3c(c2)C(=O)N([C@@H](C)CO)C[C@@H](C)[C@@H](CN(C)C(=O)Nc2ccc(C(F)(F)F)cc2)O3)cc1 | 0 | 0 | 16.5 | 0 | 0
C[C@@H]1CN([C@@H](C)CO)C(=O)c2cccc(NC(=O)c3ccc(-c4nccs4)cc3)c2O[C@@H]1CN(C)Cc1ccc(Cl)c(Cl)c1 | 32 | 0 | 0 | 0 | 0
CSc1ncnc2c1ncn2CCCN[C@H](C)c1cccc2ccccc12 | 0 | 0 | 0 | 0 | 0
COc1ccc(NC(=O)N(C)C[C@H]2Oc3cc(-c4cccc(C(=O)N(C)C)c4)ccc3S(=O)(=O)N([C@@H](C)CO)C[C@H]2C)cc1 | 0 | - | - | - | 0
C[C@@H]1CN([C@@H](C)CO)C(=O)Cc2cc(NC(=O)CCCN(C)C)ccc2O[C@@H]1CN(C)S(=O)(=O)c1cccs1 | 0 | - | - | 0 | 0
C[C@@H]1CN([C@@H](C)CO)S(=O)(=O)c2ccc(Br)cc2O[C@H]1CN(C)Cc1ccccc1 | 0 | 0 | 0 | 0 | 0
